Test results taken from ChEMBL document CHEMBL2375228, “4-Bromo-2-(piperidin-1-yl)thiazol-5-yl-phenyl methanone (12b) inhibits Na+/K(+)-ATPase and Ras oncogene activity in cancer cells” (Eur J Med Chem, 2013).

Legend:
[1] = test system: MCF7; test: Cytotoxicity against human MCF7 cells after 72 hrs by MTT assay; assay type: functional, cell-based; conditions: MCF7, 72 h
Method in brief: (§1)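 Cells grown in RPMI with 10% heat-inactivated fetal calf serum and exposed to compound for 72 h. Overall growth read by MTT colorimetric assay; IC50 derived from it. Six replicates per condition.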

[2] = Cytotoxicity against human Hs683 cells after 72 hrs by MTT assay; assay type: functional, cell-based; conditions: Hs 683, 72 h; method in brief: as §1
[3] = test system: PC-3; test: Cytotoxicity against human PC3 cells after 72 hrs by MTT assay; assay type: functional, cell-based; conditions: PC-3, 72 h; method in brief: as §1
[4] = test system: SK-MEL-28; test: Cytotoxicity against human SK-MEL-28 cells after 72 hrs by MTT assay; assay type: functional, cell-based; conditions: SK-MEL-28, 72 h; method in brief: as §1
[5] = Cytotoxicity against human U373 cells after 72 hrs by MTT assay; assay type: functional, cell-based, U-373MG ATCC; conditions: U373 MG; method in brief: as §1
[6] = test system: A549; test: Cytotoxicity against human A549 cells after 72 hrs by MTT assay; assay type: functional, cell-based; conditions: A549, 72 h; method in brief: as §1

With `COC(=O)c1sc2nc(N3CCCC3)sc2c1C` the IC50 [1] was 56 µM, the IC50 [2] was 91 µM and the IC50 [3] was over 100 µM. The IC50 [4] was over 100 µM, the IC50 [5] was 89 µM and the IC50 [6] was 86 µM.

For `O=C(c1ccccc1)c1sc(N2CCOCC2)nc1Br`, the IC50 [1] was 51 µM, the IC50 [2] was 93 µM and the IC50 [3] was over 100 µM. For the same compound, the IC50 [4] was over 100 µM, the IC50 [5] was over 100 µM and the IC50 [6] was 84 µM.

For `N#Cc1sc(N2CCCCC2)nc1Br`, the IC50 [1] was 77 µM, the IC50 [2] was 84 µM and the IC50 [3] was over 100 µM. The IC50 [4] was over 100 µM, the IC50 [5] was over 100 µM and the IC50 [6] was 93 µM.

With `CCOC(=O)c1sc(N2CCCC2)nc1Cl` the IC50 [1] was 79 µM, the IC50 [2] was 54 µM and the IC50 [3] was 78 µM. It also gave an IC50 [4] of 82 µM, an IC50 [5] of over 100 µM and an IC50 [6] of 61 µM.

`O=C(c1ccccc1)c1sc(N2CCOCC2)nc1Cl` gave an IC50 [1] of 70 µM, an IC50 [2] of over 100 µM and an IC50 [3] of over 100 µM. For the same compound, the IC50 [4] was over 100 µM, the IC50 [5] was 92 µM and the IC50 [6] was 78 µM.

`COC(=O)c1sc2nc(N3CCOCC3)sc2c1C` showed an IC50 [1] of 78 µM, an IC50 [2] of 92 µM and an IC50 [3] of over 100 µM. The IC50 [4] was over 100 µM, the IC50 [5] was over 100 µM and the IC50 [6] was 96 µM.

With `COC(=O)c1sc2nc(SC)sc2c1C` the IC50 [1] was 69 µM, the IC50 [2] was 79 µM and the IC50 [3] was 90 µM. It also gave an IC50 [4] of over 100 µM, an IC50 [5] of 92 µM and an IC50 [6] of 78 µM.

Work on `CC(=O)c1sc(N2CCOCC2)nc1Cl` yielded an IC50 [1] of 88 µM, an IC50 [2] of over 100 µM and an IC50 [3] of over 100 µM. For the same compound, the IC50 [4] was over 100 µM, the IC50 [5] was 83 µM and the IC50 [6] was over 100 µM.
